The source of these data is ChEMBL document CHEMBL1158336, “Synthesis, antitubercular activity and docking study of novel cyclic azole substituted diphenyl ether derivatives” (2009).

≈ marks a conversion by molar mass, not a printed value.

Test [1] relates to Mycobacterium tuberculosis. As to the kind of experiment: Antimycobacterial activity against Mycobacterium tuberculosis H37Rv at 1 ug/ml after 6 weeks. It is filed as functional. Put shortly:
(§1)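 Lowenstein–Jensen slope method. Compounds dissolved in DMSO, diluted in DMSO, and an aliquot mixed into L.J. medium at 0.8 mL per 7.2 mL. Slopes set and sterilised at 75–80 °C for 3 days. M. tuberculosis H37Rv suspended with glass beads in sterile water and inoculated by 3 mm nichrome loop. DMSO-only and compound-free media served as controls.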

Test [2] relates to Mycobacterium tuberculosis. Put plainly: Antimycobacterial activity against Mycobacterium tuberculosis H37Rv after 6 weeks. The class given is functional. Put shortly: as §1

With `S=c1[nH]nc(-c2ccc(Oc3ccccc3)cc2)o1`, the Activity in test [1] is listed as 100%. Consider `c1ccc(Oc2cccc(-c3nc(-c4ccccc4)co3)c2)cc1`, for which, in test [1], the Activity stood at 100%.

Turning to `COc1ccc(-c2coc(-c3cccc(Oc4ccccc4)c3)n2)cc1`, the Activity in test [1] is 100%.

As for `S=c1[nH]nc(-c2cccc(Oc3ccccc3)c2)n1-c1ccccc1`, in test [1], the Activity is 100%. The compound `Clc1ccc(-c2coc(-c3cccc(Oc4ccccc4)c3)n2)cc1` displayed an Activity in test [1] of 100%.

`O=C(c1ccccc1)N1N=C(c2ccccn2)CC1c1ccc(Oc2ccccc2)cc1` (centres undefined) gave an Activity in test [1] of 100%. On the same count and under the same terms, the figure for `S=c1[nH]nc(-c2ccccc2Oc2ccccc2)o1` is 100%. On the same count and under the same terms, to `S=c1[nH]nc(-c2cccc(Oc3ccccc3)c2)o1` belongs 100%; to `S=c1[nH]nc(-c2ccc(Oc3ccccc3)cc2)n1-c1ccccc1`, 100%; to `S=c1[nH]nc(-c2ccccc2Oc2ccccc2)n1-c1ccccc1`, 100%.

The term MIC denotes the lowest concentration that inhibits growth of the organism. `NNC(=O)c1ccncc1` [ISONIAZID] displayed an MIC in test [2] of 0.01 µg/mL (≈ 0.0729 µM).

On to `CO[C@H]1/C=C/O[C@@]2(C)Oc3c(C)c(O)c4c(O)c(c(/C=N/N5CCN(C)CC5)c(O)c4c3C2=O)NC(=O)/C(C)=C\C=C\[C@H](C)[C@H](O)[C@@H](C)[C@@H](O)[C@@H](C)[C@H](OC(C)=O)[C@@H]1C` [RIFAMPIN], for which, in test [2], the minimal inhibitory concentration (MIC) was 0.06 µg/mL (≈ 0.0729 µM). With `Oc1cc(Cl)ccc1Oc1ccc(Cl)cc1Cl` [TRICLOSAN], in test [1], the Activity turned out to be 100%. In addition, the MIC in test [2] was 5 µg/mL (≈ 17.3 µM).
